Source: ChEMBL document CHEMBL5550188, “Detection of a Mitochondrial Fragmentation and Integrated Stress Response Using the Cell Painting Assay” (2024)
Calls of active or inactive are those of the source.

Key:
U2OS [1] = test: Induction of integrated stress response in human U2OS cells assessed as increase ATF4 level at 50 uM incubated for 24 hrs by Western blot analysis; format: functional, cell-based
How it was run: (§1)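 U-2OS grown to 80% confluence in 6-well plates were treated 24 h at 37 °C versus DMSO. ATF4 was detected by immunoblotting, with vinculin as reference protein.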

U2OS [2] = test: Effect on glycolysis in human U2OS cells assessed as increase in ECAR level at highest concentration measured after 24 hrs by Seahorse analysis; format: functional, cell-based
How it was run: (§2)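 Seahorse XFp Mito Stress Test on U-2OS, 2 × 10⁵ cells per well, seeded overnight. Assay medium was pH 7.4 DMEM with 2 mM GlutaMAX, 1 mM pyruvate and 25 mM glucose. For acute runs, compound was injected after 5 baseline reads, then 10 reads. Otherwise cells were pretreated 24 h. Then oligomycin A, FCCP and rotenone/antimycin A were added. OCR/ECAR were background-subtracted and normalized to the last baseline (100%). Mean ± SD, n = 3.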

U2OS [3] = test: Inhibition of cell confluence in human U2OS cells at 10 uM measured after 48 hrs by PI/caspase-3/7 Green dye based analysis; format: functional
How it was run: (§3)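 U-2OS at 5000/well were incubated overnight, then given medium with compound or DMSO plus propidium iodide and CellEvent Caspase-3/7 Green. Cells were imaged hourly for 48 h by live-cell imaging. Phase confluence gave growth; red and green object confluence gave PI-positive cells and caspase-3/7 activity.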

HEK-293T [4] = test: Upregulation of HIF1 level in HEK293T cells transfected with HIF1/luc at 2 uM incubated for 24 hrs by Renilla luciferase base assay; format: functional, cell-based; conditions: Homo sapiens
How it was run: (§4)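 HEK293T were co-transfected (Lipofectamine 2000) with a PGK1-HRE-driven destabilized firefly luciferase reporter and constitutive TK-Renilla. Cells were seeded at 2.5 × 10⁴/well, then treated 24 h the next day, with 100 μM CoCl₂ and 10 μM ML228 as controls. Dual-Glo readout: firefly was normalized to Renilla and expressed as fold induction over DMSO.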

U2OS [5] = test: Induction of oxidative stress in human U2OS cells assessed as increase in mitochondrial superoxide level at 2 uM incubated for 1 hr by MitoSox Red staining based analysis; format: functional, cell-based
How it was run: (§5)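 U-2OS at 15,000/well were preloaded 30 min with 5 μM MitoSOX Red plus Hoechst in plain DMEM. They were then treated 60 min in complete DMEM, fixed in 0.5% paraformaldehyde, and imaged at 10×. Integrated MitoSOX intensity per cell was normalized to DMSO (0%) and 10 μM CDNB (100%). Mean ± SD, n = 3.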

U2OS [6] = test: Effect on glycolysis in human U2OS cells assessed as increase in ECAR level at 2 to 10 uM of acute treatment by Seahorse analysis; format: functional, cell-based; conditions: dose 2-10 µM; how it was run: as §2
U2OS [7] = test: Induction of integrated stress response in human U2OS cells assessed as increase ATF4 mRNA level at 2 uM incubated for 24 hrs by RT-qPCR analysis; format: functional, cell-based
How it was run: (§6)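 U-2OS at 1 × 10⁵/well in 6-well plates were grown 24 h to ~80% confluence, then treated 24 h versus DMSO. Total RNA (DNase-treated) was reverse-transcribed and ATF4 measured by SYBR Green qPCR. Expression was calculated by ΔΔCt against GAPDH, with DMSO set to 100%. Mean ± SD, n = 3.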

U2OS [8] = test: Effect on mitochondrial respiration in human U2OS cells assessed as suppression of OCR level at 10 uM measured after 24 hrs by Seahorse analysis relative to control; format: functional; how it was run: as §2
U2OS [9] = test: Effect on mitochondrial respiration in human U2OS cells assessed as suppression of OCR level at 2 to 10 uM of acute treatment by Seahorse analysis; format: functional, cell-based; conditions: dose 2-10 µM; how it was run: as §2
U2OS [10] = test: Induction of integrated stress response in human U2OS cells assessed as increase ATF4 level at 2 uM incubated for 24 hrs by Western blot analysis; format: functional, cell-based; how it was run: as §1
U2OS [11] = test: Inhibition of cell confluence in human U2OS cells at 2 uM measured after 48 hrs by PI/caspase-3/7 Green dye based analysis; format: functional; how it was run: as §3
U2OS [12] = test: Effect on mitochondrial dysfunction in human U2OS cells at 2 uM incubated for 24 hrs by pathway over-representation analysis; format: functional, cell-based
How it was run: (§7)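 U-2OS seeded at 1 × 10⁶ cells in T75 flasks, treated next day for 24 h at 37 °C versus DMSO. Cells were lysed by freeze–thaw, reduced with TCEP at 55 °C, alkylated with iodoacetamide, acetone-precipitated and trypsin-digested. Peptides were TMT-labelled, split into 10 fractions by high-pH C18, then run on nanoHPLC-MS/MS (orbitrap). Biological triplicates, with pathway over-representation analysis.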

U2OS [13] = test: Induction of mitochondrial fragmentation in human U2OS cells assessed as puncta-like staining at 2 uM incubated for 20 hrs by Mito Tracker Deep Red dye based CPA assay; format: functional, cell-based
How it was run: (§8)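 Cell Painting: U-2OS were seeded at 1600 cells/well, then dosed 4 h later for 20 h at 37 °C against a matched-% DMSO control. Live cells were stained 30 min with 100 nM MitoTracker Deep Red, then fixed in 3.7% formaldehyde and permeabilized with 0.1% Triton X-100. They were co-stained with phalloidin, concanavalin A, Hoechst, WGA and SYTO 14. Imaging was high-content, run as triplicate plates; features are Z-scores versus DMSO median/MAD.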

U2OS [14] = test: Effect on mitochondrial respiration in human U2OS cells assessed as suppression of OCR level measured after 24 hrs by Seahorse analysis; format: functional, cell-based; how it was run: as §2
U2OS [15] = test: Effect on oxidative phosphorylation in human U2OS cells at 2 uM incubated for 24 hrs by pathway over-representation analysis; format: functional, cell-based; how it was run: as §7
U2OS [16] = test: Induction of mitochondrial network fragmentation in human U2OS cells at 2 uM incubated for 24 hrs by CellLight Mitochondria-GFP assay; format: functional, cell-based
How it was run: (§9)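 U-2OS were transduced with CellLight Mitochondria-GFP BacMam 2.0 one day before treatment. 3000 cells/well were seeded in chamber slides. After compound addition, live cells were imaged by confocal microscopy (488/555 nm) continuously over 24 h at 37 °C, 5% CO₂.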

U2OS [17] = test: Effect on mitochondrial membrane potential in human U2OS cells at 2 uM incubated for 24 hrs by TRME staining based analysis; format: functional, cell-based
How it was run: (§10)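 U-2OS (5 × 10³/well) were treated 24 h, then given 20 μM FCCP or 0.5% DMSO controls for 10 min. Cells were stained 30 min at 37 °C with 1 μM TMRE plus Hoechst-33342 in complete DMEM, washed, and imaged live in 0.2% BSA/PBS at 10× (TMRE ex/em 549/575 nm).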

U2OS [18] = test: Effect on HIF1 signaling in human U2OS cells at 2 uM incubated for 24 hrs by pathway over-representation analysis; format: functional, cell-based; how it was run: as §7
HEK-293T [19] = test: Upregulation of HIF1 level in HEK293T cells transfected with HIF1/luc at 30 uM incubated for 24 hrs by Renilla luciferase base assay; format: functional, cell-based; conditions: Homo sapiens; how it was run: as §4
U2OS [20] = test: Effect on glucose metabolism in human U2OS cells at 30 uM incubated for 24 hrs by pathway over-representation analysis; format: functional, cell-based; how it was run: as §7
U2OS [21] = test: Induction of mitochondrial fragmentation in human U2OS cells assessed as puncta-like staining at 30 to 50 uM incubated for 20 hrs by Mito Tracker Deep Red dye based CPA assay; format: functional, cell-based; conditions: dose 30-50 µM; how it was run: as §8
U2OS [22] = test: Induction of oxidative stress in human U2OS cells assessed as increase in mitochondrial superoxide level at 30 uM incubated for 1 hr by MitoSox Red staining based analysis; format: functional, cell-based; how it was run: as §5
U2OS [23] = test: Effect on HIF1 signaling in human U2OS cells at 30 uM incubated for 24 hrs by pathway over-representation analysis; format: functional, cell-based; how it was run: as §7
U2OS [24] = test: Induction of integrated stress response in human U2OS cells assessed as increase ATF4 mRNA level at 30 uM incubated for 24 hrs by RT-qPCR analysis; format: functional, cell-based; how it was run: as §6
U2OS [25] = test: Effect on mitochondrial morphology in human U2OS cells at high concentration incubated for 20 hrs by Mito Tracker Deep Red dye based CPA assay; format: functional, cell-based; how it was run: as §8
U2OS [26] = test: Effect on mitochondrial membrane potential in human U2OS cells at 30 uM incubated for 24 hrs by TRME staining based analysis; format: functional, cell-based; how it was run: as §10
U2OS [27] = test: Effect on glycolysis in human U2OS cells at 30 uM incubated for 24 hrs by pathway over-representation analysis; format: functional, cell-based; how it was run: as §7
U2OS [28] = test: Effect on EIF2 level in human U2OS cells at 30 uM incubated for 24 hrs by proteome profiling based analysis; format: functional, cell-based; how it was run: as §7
U2OS [29] = test: Effect on mitochondrial respiration in human U2OS cells assessed as suppression of OCR level at 30 uM measured after 24 hrs by Seahorse analysis relative to control; format: functional; how it was run: as §2
U2OS [30] = test: Effect on oxidative phosphorylation in human U2OS cells at 30 uM incubated for 24 hrs by pathway over-representation analysis; format: functional, cell-based; how it was run: as §7
U2OS [31] = test: Effect on glycolysis in human U2OS cells assessed as increase in ECAR level at 10 to 30 uM of acute treatment by Seahorse analysis; format: functional, cell-based; conditions: dose 10-30 µM; how it was run: as §2
U2OS [32] = test: Effect on mitochondrial respiration in human U2OS cells assessed as suppression of OCR level at 10 to 30 uM of acute treatment by Seahorse analysis; format: functional, cell-based; conditions: dose 10-30 µM; how it was run: as §2
U2OS [33] = test: Upregulation of HK2 expression in human U2OS cells at 10 to 30 uM incubated for 24 hrs by proteome profiling based analysis; format: functional, cell-based; conditions: dose 10-30 µM; how it was run: as §7
U2OS [34] = test: Downregulation of MRPs level in human U2OS cells at 30 uM incubated for 24 hrs by proteome profiling based analysis; format: functional, cell-based; how it was run: as §7
U2OS [35] = test: Inhibition of cell confluence in human U2OS cells at 10 to 50 uM measured after 48 hrs by PI/caspase-3/7 Green dye based analysis; format: functional; conditions: dose 10-50 µM; how it was run: as §3
U2OS [36] = test: Upregulation of SLC2A1 expression in human U2OS cells at 10 to 30 uM incubated for 24 hrs by proteome profiling based analysis; format: functional, cell-based; conditions: dose 10-30 µM; how it was run: as §7
U2OS [37] = test: Induction of mitochondrial network fragmentation in human U2OS cells incubated for […] by CellLight Mitochondria-GFP assay; format: functional, cell-based; conditions: dose 30.0 µM; how it was run: as §9
U2OS [38] = test: Induction of integrated stress response in human U2OS cells assessed as increase ATF4 level at 30 uM incubated for 24 hrs by Western blot analysis; format: functional, cell-based; how it was run: as §1
U2OS [39] = test: Downregulation of […] level in human U2OS cells at 10 to 30 uM incubated for 24 hrs by proteome profiling based analysis; format: functional, cell-based; conditions: dose 10-30 µM; how it was run: as §7
U2OS [40] = test: Upregulation of HMOX1 expression in human U2OS cells at 30 uM incubated for 24 hrs by proteome profiling based analysis; format: functional, cell-based; how it was run: as §7
U2OS [41] = test: Upregulation of EGLN1 expression in human U2OS cells at 10 to 30 uM incubated for 24 hrs by proteome profiling based analysis; format: functional, cell-based; conditions: dose 10-30 µM; how it was run: as §7
U2OS [42] = test: Effect on mitochondrial dysfunction in human U2OS cells at 30 uM incubated for 24 hrs by pathway over-representation analysis; format: functional, cell-based; how it was run: as §7

CC(=O)N(O)CCCCCNC(=O)CCC(=O)N(O)CCCCCNC(=O)CCC(=O)N(O)CCCCCN
inactive: Activity (U2OS [1])

CCOC(=O)CCNc1cc(N2CCc3ccccc3CC2)nc(-c2ccccn2)n1
inactive: Activity (U2OS [6]) | Activity (U2OS [9]) | inhibition (U2OS [11]) | Activity (U2OS [17]) | Activity (U2OS [18])
~100%: Activity (U2OS [8])
active: Activity (U2OS [2]) | inhibition (U2OS [3]) | Activity (HEK-293T [4]) | Activity (U2OS [5]) | Activity (U2OS [7]) | Activity (U2OS [10]) | Activity (U2OS [12]) | Activity (U2OS [13]) | Activity (U2OS [14]) Dose-Dependent Effect | Activity (U2OS [15]) | Activity (U2OS [16])

Cc1cc(C2CCCCC2)n(O)c(=O)c1 [CICLOPIROX]
inactive: Activity (U2OS [26]) | Activity (U2OS [31]) | Activity (U2OS [32]) | inhibition (U2OS [35])
active: Activity (HEK-293T [19]) | Activity (U2OS [2]) | Activity (U2OS [20]) | Activity (U2OS [21]) | Activity (U2OS [22]) | Activity (U2OS [23]) | Activity (U2OS [24]) | Activity (U2OS [25]) | Activity (U2OS [27]) | Activity (U2OS [28]) | Activity (U2OS [30]) | Activity (U2OS [33]) | Activity (U2OS [34]) | Activity (U2OS [36]) | Activity (U2OS [37]) Dose-Dependent Effect | Activity (U2OS [38]) | Activity (U2OS [14]) Dose-Dependent Effect | Activity (U2OS [39]) | Activity (U2OS [40]) | Activity (U2OS [41]) | Activity (U2OS [42])
~100%: Activity (U2OS [29])
